In PubChem BioAssay AID1748 (Sanford-Burnham Center for Chemical Genomics, 2009) one finds cytotoxicity with TRAIL and cytotoxicity data, which are given here for 3 compounds.

In this experiment the test system is MCF7 TRAIL potentiation, ATPlite luminescence, 24 h. Put plainly: TRAIL cytotoxicity enhancement in resistant cancer cells, confirmation, cell-based, MCF7, ATPlite luminescence, 24 h (AID 1748). The conditions noted are these: stronger effect = higher value. An outline of the steps: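 System: human MCF7 breast cancer cells, TRAIL-resistant; probe or stimulus: TRAIL; measured by: ATPlite luminescence; times: 24 h settling, 4 h compound pretreatment, 24 h TRAIL exposure; dosing: compound 1.25–5 µM final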
In general terms: ATP-based viability assays read luminescence as a measure of living cells.

Where [1] appears, read: compound alone 1.25 uM, at 1.25 µM.
Setting [2] is: compound alone 2.5 uM, at 2.5 µM.
Setting [3] is: compound alone, no TRAIL, at 5 µM.
Where [4] appears, read: compound plus TRAIL 1.25 uM, at 1.25 µM.
Setting [5] is: compound plus TRAIL 2.5 uM, at 2.5 µM.

The source made the active and inactive calls.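 The calls were made as follows: active = Cell killing by compound with TRAIL above both separate effects added together, at all three tested doses; inactive = the rest.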

As to `CSc1nc(-c2ccccc2)nc(C(Cl)Cl)n1`, the cytotoxicity with TRAIL was 82% (inactive) (at 5 µM), 55% under setting [4] and 74% under setting [5]. The cytotoxicity runs as follows: under setting [1], 0%; under setting [2], 36%; under setting [3], 55%.
In the case of `CSc1nc(-c2ccc(C)cc2)nc(C(Cl)Cl)n1`, the cytotoxicity with TRAIL by setting is: (at 5 µM) 57% (inactive); under setting [4], 37%; under setting [5], 48%. The cytotoxicity by setting is: under setting [1], 0%; under setting [2], 8%; under setting [3], 26%.
In the case of `CCSc1nc(-c2ccccc2)nc(C(Cl)Cl)n1`, the cytotoxicity with TRAIL (at 5 µM) is 72%, the cytotoxicity with TRAIL under setting [4] amounted to 44% and the cytotoxicity with TRAIL under setting [5] came to 52%. The cytotoxicity by setting is: under setting [1], 0%; under setting [2], 0%; under setting [3], 28%.
